From ChEMBL document CHEMBL4229344 (Eur J Med Chem, 2018)
Activity calls are given as the source filed them. The calls are words filed in the database; no cut-off is given here.

Columns and labels:
[1] = AUC (0 to t) in Sprague-Dawley rat at 1 mg/kg, iv; assay type: ADME, organism-based; conditions: in vivo
Summary of the method: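 Male Sprague-Dawley rats (6–8 weeks) fasted overnight, dosed IV or orally; compound dissolved in 5% DMSO/40% PEG400/55% saline (dosing solution 1 mg/mL). Blood (~0.2 mL) from jugular vein into heparin; IV sampling 1 min–8 h, oral 5 min–24 h. Plasma separated by centrifugation at 2–8 °C, stored at −80 °C until analysis.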

[2] = target: Platelet-derived growth factor receptor alpha (Homo sapiens, UniProt P16234); assay: Inhibition of PDGFRalpha autophosphorylation at Y849 residue in human EOL-1 cells up to 300 nM after 2 hrs by Western blot analysis; assay type: cell-based
[3] = target: Tyrosine-protein kinase Yes (Homo sapiens) (UniProt P07947); assay: Binding affinity to wild-type human partial length YES (T257 to L543 residues) expressed in bacterial expression system assessed as residual binding level at 1 uM by Kinomescan method relative to control
[4] = test system: Epidermal growth factor receptor (Homo sapiens), P00533 [G719C]; assay: Binding affinity to human partial length EGFR G719C mutant (R669 to V1011 residues) expressed in bacterial expression system assessed as residual binding level at 1 uM by Kinomescan method relative to control
Summary of the method: (§1)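 Kinome-wide single-concentration binding screen (KINOMEscan) at 1 μM against a panel of 468 purified kinases and mutants. Read-out is relative binding of each kinase compared with control. Selectivity across the panel was summarised as an S(10) score.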

[5] = MRT (0 to t) in Sprague-Dawley rat at 10 mg/kg, po; assay type: ADME, organism-based; conditions: in vivo
[6] = target: Inhibitor of nuclear factor kappa-B kinase subunit beta (Homo sapiens) (UniProt O14920); assay: Binding affinity to wild-type human full length IKK-beta (M1 to S756 residues) expressed in mammalian expression system assessed as residual binding level at 1 uM by Kinomescan method relative to control
Summary of the method: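 Single-concentration (1 μM) competition-binding screen run by KINOMEscan against a panel of 468 purified kinases and mutants. The read-out is the relative binding activity of the test compound to each kinase.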

[7] = target: RAC-beta serine/threonine-protein kinase (Homo sapiens) (UniProt P31751); assay: Binding affinity to wild-type human partial length AKT2 expressed in bacterial expression system assessed as residual binding level at 1 uM by Kinomescan method relative to control
Summary of the method: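 Single-concentration KINOMEscan (DiscoverX) binding screen at 1 μM against a panel of 468 purified kinases and mutants. The read-out is binding relative to control.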

[8] = target: Serine/threonine-protein kinase PLK4 (Homo sapiens) (UniProt O00444); assay: Binding affinity to wild-type human partial length PLK4 (M1 to S273 residues) expressed in mammalian expression system assessed as residual binding level at 1 uM by Kinomescan method relative to control
[9] = target: Mast/stem cell growth factor receptor Kit (Homo sapiens, UniProt P10721); assay: Binding affinity to wild-type human partial length autoinhibited KIT (Y545 to D952 residues) expressed in mammalian expression system assessed as residual binding level at 1 uM by Kinomescan method relative to control
[10] = target: Serine/threonine-protein kinase TAO1 (Homo sapiens) (UniProt Q7L7X3); assay: Binding affinity to wild-type human partial length TAOK1 (M1 to A320 residues) expressed in mammalian expression system assessed as residual binding level at 1 uM by Kinomescan method relative to control
[11] = target: Macrophage-stimulating protein receptor (Homo sapiens) (UniProt Q04912); assay: Binding affinity to wild-type human partial length MST1R (I1057 to L1363 residues) expressed in bacterial expression system assessed as residual binding level at 1 uM by Kinomescan method relative to control
[12] = target: Tyrosine-protein kinase ABL1 (Homo sapiens, UniProt P00519); assay: Binding affinity to wild-type human phosphorylated ABL1 (S229 to K512 residues) expressed in mammalian expression system assessed as residual binding level at 1 uM by Kinomescan method relative to control
[13] = target: Myosin light chain kinase (Homo sapiens) (UniProt Q32MK0); assay: Binding affinity to wild-type human partial length MLCK (D488 to K800 residues) expressed in bacterial expression system assessed as residual binding level at 1 uM by Kinomescan method relative to control
Summary of the method: (§2)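 Kinome-wide competition binding screen against a panel of 468 purified kinases/mutants, with the test compound at a single concentration of 1 μM. Read-out is the relative binding activity of each kinase in the presence of compound.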

[14] = target: Serine/threonine-protein kinase 38 (Homo sapiens) (UniProt Q15208); assay: Binding affinity to wild-type human partial length NDR1 (N33 to E449 residues) expressed in mammalian expression system assessed as residual binding level at 1 uM by Kinomescan method relative to control
[15] = target: Serine/threonine-protein kinase VRK2 (Homo sapiens) (UniProt Q86Y07); assay: Binding affinity to wild-type human partial length VRK2 (M1 to T336 residues) expressed in mammalian expression system assessed as residual binding level at 1 uM by Kinomescan method relative to control
[16] = target: Tyrosine-protein kinase FRK (Homo sapiens) (UniProt P42685); assay: Binding affinity to wild-type human partial length FRK (A215 to F503 residues) expressed in bacterial expression system assessed as residual binding level at 1 uM by Kinomescan method relative to control; summary of the method: as §2
[17] = target: Mitogen-activated protein kinase kinase kinase 19 (Homo sapiens) (UniProt Q56UN5); assay: Binding affinity to wild-type human partial length YSK4 (T1019 to H1328 residues) expressed in mammalian expression system assessed as residual binding level at 1 uM by Kinomescan method relative to control
[18] = target: Ribosomal protein S6 kinase alpha-5 (Homo sapiens) (UniProt O75582); assay: Binding affinity to wild-type human partial length N-terminal RPS6KA5 kinase domain 1 expressed in bacterial expression system assessed as residual binding level at 1 uM by Kinomescan method relative to control
[19] = target: TGF-beta receptor type-2 (Homo sapiens) (UniProt P37173); assay: Binding affinity to wild-type human partial length TGFBR2 (I218 to K567 residues) expressed in bacterial expression system assessed as residual binding level at 1 uM by Kinomescan method relative to control
[20] = test system: Phosphatidylinositol 4,5-bisphosphate 3-kinase catalytic subunit alpha isoform (Homo sapiens), P42336 [Q546K]; assay: Binding affinity to human partial length PIK3CA Q546K mutant (R108 to N1068 residues) expressed in mammalian expression system assessed as residual binding level at 1 uM by Kinomescan method relative to control; summary of the method: as §1
[21] = target: Insulin receptor (Homo sapiens) (UniProt P06213); assay: Binding affinity to wild-type human partial length INSR (P997 to E1318 residues) expressed in mammalian expression system assessed as residual binding level at 1 uM by Kinomescan method relative to control
[22] = target: cAMP-dependent protein kinase catalytic subunit alpha (Homo sapiens) (UniProt P17612); assay: Binding affinity to wild-type human partial length PKAC-alpha (G10 to F351 residues) expressed in bacterial expression system assessed as residual binding level at 1 uM by Kinomescan method relative to control

Chain of Serine/threonine-protein kinase TAO1 (Homo sapiens) (Q7L7X3 whole entry, the tested form may be a part): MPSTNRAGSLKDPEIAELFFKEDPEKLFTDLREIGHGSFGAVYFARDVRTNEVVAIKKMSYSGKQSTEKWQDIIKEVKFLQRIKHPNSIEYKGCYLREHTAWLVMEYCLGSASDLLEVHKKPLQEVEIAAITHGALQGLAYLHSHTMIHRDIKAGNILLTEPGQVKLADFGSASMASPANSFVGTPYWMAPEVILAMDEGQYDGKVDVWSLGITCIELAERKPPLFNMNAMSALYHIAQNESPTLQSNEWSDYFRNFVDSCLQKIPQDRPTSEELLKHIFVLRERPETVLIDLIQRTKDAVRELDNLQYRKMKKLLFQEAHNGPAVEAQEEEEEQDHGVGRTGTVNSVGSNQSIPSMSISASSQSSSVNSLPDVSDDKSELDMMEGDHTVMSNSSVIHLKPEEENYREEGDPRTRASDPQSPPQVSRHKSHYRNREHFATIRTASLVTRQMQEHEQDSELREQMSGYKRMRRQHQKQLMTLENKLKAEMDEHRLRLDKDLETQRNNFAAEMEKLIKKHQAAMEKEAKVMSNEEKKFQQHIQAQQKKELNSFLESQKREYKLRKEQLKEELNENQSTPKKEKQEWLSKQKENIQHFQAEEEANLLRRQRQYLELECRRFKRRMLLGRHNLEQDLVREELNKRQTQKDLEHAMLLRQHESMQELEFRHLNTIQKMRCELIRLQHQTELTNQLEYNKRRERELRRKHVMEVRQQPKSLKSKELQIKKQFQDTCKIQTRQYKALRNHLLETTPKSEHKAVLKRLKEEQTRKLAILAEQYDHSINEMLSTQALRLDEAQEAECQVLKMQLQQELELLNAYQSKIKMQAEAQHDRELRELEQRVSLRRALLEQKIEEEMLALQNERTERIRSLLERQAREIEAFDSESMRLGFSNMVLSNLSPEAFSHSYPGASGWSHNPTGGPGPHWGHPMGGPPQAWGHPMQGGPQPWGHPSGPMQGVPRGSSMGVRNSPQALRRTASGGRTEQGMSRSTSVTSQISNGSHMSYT
Chain of Serine/threonine-protein kinase VRK2 (Homo sapiens) (Q86Y07 whole entry, the tested form may be a part): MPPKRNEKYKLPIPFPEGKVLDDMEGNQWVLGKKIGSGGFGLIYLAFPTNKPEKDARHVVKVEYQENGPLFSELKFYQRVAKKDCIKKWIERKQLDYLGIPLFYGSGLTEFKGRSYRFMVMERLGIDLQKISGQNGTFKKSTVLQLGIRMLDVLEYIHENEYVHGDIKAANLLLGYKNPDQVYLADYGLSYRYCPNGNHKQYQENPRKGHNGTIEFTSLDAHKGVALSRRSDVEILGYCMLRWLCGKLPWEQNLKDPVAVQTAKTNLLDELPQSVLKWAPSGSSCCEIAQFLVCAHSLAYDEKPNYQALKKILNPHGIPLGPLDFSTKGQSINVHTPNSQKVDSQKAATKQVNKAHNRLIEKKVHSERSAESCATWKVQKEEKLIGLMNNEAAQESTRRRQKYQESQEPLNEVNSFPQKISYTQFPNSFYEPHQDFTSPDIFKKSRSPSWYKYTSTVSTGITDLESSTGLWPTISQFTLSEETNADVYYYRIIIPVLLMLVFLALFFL
Chain of Serine/threonine-protein kinase 38 (Homo sapiens) (Q15208 2-465 limits assumed): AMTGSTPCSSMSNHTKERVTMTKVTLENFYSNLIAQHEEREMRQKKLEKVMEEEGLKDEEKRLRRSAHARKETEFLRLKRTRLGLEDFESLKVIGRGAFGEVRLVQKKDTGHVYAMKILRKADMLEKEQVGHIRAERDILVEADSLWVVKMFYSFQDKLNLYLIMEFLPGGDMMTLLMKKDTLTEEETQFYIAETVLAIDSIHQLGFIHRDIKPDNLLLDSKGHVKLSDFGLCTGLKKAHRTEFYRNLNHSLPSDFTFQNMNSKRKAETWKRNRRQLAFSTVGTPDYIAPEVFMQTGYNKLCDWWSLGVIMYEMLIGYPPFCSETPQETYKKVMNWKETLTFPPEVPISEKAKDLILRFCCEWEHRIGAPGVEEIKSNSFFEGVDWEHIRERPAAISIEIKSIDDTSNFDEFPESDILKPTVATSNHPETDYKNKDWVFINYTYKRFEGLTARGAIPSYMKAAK
Chain of Ribosomal protein S6 kinase alpha-5 (Homo sapiens) (O75582 whole entry, looked up, the tested form may be a part): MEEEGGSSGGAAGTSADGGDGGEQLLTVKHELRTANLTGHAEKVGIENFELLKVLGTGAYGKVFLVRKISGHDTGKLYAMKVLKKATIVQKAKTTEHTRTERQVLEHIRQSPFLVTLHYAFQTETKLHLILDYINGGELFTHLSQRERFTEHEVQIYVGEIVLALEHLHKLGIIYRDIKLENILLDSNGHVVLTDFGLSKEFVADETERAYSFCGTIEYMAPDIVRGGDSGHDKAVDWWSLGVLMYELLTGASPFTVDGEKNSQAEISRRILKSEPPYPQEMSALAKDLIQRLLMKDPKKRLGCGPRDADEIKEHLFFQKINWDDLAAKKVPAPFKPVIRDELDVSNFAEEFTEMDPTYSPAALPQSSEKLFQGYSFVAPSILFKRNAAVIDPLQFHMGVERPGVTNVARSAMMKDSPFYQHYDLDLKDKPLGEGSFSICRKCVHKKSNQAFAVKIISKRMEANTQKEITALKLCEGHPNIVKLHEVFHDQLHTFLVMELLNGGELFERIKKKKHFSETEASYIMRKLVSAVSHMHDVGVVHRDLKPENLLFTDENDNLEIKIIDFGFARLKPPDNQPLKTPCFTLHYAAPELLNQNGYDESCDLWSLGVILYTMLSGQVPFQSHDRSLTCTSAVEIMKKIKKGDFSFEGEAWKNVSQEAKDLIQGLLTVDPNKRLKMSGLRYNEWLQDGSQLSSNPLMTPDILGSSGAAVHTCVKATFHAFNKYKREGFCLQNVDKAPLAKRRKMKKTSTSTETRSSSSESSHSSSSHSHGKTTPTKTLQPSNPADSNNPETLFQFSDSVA
Chain of Insulin receptor (Homo sapiens) (P06213 28-758 limits assumed): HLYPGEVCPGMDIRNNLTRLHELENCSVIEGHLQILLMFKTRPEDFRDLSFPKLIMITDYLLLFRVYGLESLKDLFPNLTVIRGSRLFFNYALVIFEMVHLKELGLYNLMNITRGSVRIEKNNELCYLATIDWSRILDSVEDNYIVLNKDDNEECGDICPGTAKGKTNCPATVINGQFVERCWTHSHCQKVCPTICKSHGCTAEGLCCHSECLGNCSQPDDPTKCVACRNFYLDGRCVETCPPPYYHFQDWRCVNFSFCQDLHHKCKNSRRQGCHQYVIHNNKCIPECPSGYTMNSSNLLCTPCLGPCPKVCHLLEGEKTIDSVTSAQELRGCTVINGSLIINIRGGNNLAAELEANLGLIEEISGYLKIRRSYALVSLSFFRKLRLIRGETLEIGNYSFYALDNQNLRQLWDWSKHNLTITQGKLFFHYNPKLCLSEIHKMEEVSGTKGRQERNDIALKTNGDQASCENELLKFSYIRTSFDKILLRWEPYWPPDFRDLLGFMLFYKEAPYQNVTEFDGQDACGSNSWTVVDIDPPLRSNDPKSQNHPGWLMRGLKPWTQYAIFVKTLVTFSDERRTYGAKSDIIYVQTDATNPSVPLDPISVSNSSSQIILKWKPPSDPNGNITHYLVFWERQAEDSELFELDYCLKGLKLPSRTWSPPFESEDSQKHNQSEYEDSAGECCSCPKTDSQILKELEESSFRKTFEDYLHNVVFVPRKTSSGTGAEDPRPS
Chain of Insulin receptor (Homo sapiens) (P06213 763-1382 limits assumed): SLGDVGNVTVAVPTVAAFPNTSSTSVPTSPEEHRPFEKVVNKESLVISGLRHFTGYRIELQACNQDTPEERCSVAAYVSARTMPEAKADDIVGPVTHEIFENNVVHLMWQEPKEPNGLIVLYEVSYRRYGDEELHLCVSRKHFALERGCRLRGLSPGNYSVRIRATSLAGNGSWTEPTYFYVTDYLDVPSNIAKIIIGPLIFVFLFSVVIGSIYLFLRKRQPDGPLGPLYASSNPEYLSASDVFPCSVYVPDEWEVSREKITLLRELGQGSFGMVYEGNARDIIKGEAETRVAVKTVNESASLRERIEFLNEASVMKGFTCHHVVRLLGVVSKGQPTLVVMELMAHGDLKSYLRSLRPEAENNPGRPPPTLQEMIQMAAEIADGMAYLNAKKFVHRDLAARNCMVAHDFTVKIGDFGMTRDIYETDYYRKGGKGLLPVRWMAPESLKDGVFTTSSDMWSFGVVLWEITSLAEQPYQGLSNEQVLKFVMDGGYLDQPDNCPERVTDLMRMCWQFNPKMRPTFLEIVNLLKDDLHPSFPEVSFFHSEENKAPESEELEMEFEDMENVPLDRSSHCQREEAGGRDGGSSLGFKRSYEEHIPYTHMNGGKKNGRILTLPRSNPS
Chain of Tyrosine-protein kinase Yes (Homo sapiens) (P07947 2-543 limits assumed): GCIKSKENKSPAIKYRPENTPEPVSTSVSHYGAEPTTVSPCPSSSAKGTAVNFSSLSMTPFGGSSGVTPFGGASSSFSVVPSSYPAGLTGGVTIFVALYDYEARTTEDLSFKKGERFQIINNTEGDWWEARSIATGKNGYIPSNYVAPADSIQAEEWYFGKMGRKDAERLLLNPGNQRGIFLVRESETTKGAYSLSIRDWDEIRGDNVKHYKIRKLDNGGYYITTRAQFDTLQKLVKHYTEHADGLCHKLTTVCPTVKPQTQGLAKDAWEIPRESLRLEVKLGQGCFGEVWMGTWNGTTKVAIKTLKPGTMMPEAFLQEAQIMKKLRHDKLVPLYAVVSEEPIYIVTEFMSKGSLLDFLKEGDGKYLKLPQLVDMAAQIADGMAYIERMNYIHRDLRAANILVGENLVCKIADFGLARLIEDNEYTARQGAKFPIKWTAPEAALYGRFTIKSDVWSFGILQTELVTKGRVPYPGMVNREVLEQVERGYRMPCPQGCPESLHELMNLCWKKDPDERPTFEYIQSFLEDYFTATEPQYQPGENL

Question: Which AUC(0-t) [1] does the source give for `Cc1ccc(NC(=O)c2ccc(CN(CCN(C)C)C(=O)c3cccnc3)cc2)cc1Nc1nccc(-c2cccnc2)n1` here?
Answer: 528 ng·h/mL

Question: And the inhibition [2]?
Answer: Active

Question: And the Activity [3]?
Answer: 100%

Question: And the Activity [4]?
Answer: 88%

Question: And the MRT last [5]?
Answer: 3.33 h

Question: What about the Activity [6] of the same molecule?
Answer: 96%

Question: What about the Activity [7] of the same molecule?
Answer: 100%

Question: And the Activity [8]?
Answer: 88%

Question: And the Activity [9]?
Answer: 100%

Question: What about the Activity [10] of the same molecule?
Answer: 100%

Question: What about the Activity [11] of the same molecule?
Answer: 100%

Question: And the Activity [12]?
Answer: 73%

Question: What about the Activity [13] of the same molecule?
Answer: 80%

Question: What about the Activity [14] of the same molecule?
Answer: 71%

Question: And the Activity [15]?
Answer: 100%

Question: What about the Activity [16] of the same molecule?
Answer: 80%

Question: What about the Activity [17] of the same molecule?
Answer: 96%

Question: What about the Activity [18] of the same molecule?
Answer: 86%

Question: And the Activity [19]?
Answer: 100%

Question: And the Activity [20]?
Answer: 90%

Question: What about the Activity [21] of the same molecule?
Answer: 100%

Question: What about the Activity [22] of the same molecule?
Answer: 95%
